Assay results as given in PMC3428507 (Journal of molecular biology, 2012).

Tests used:
H3 (1-42) = experiment: 15N-labeled H3; assay type: binding, human; conditions: 80 μM 15N-H3, 2 equivalents unlabeled Pf1 PHD1; 20 mM Tris-d11 pH 6.0, 50 mM NaCl, 10 μM ZnSO4, 15 mM DTT, 25 °C
Pf1 PHD1 = Pf1 PHD1 (Homo sapiens, UniProt Q96QT6); experiment: NMR of mixture of 15N-MRG15 CD and 15N-Pf1 PHD1; assay type: binding; conditions: 1:1 mixture, absence of histone targets
In short: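 Both proteins were recombinant, expressed in E. coli BL21(DE3) and uniformly 15N-labelled by growth in M9 minimal medium with 15N-ammonium sulfate. They were purified by affinity resin, TEV cleavage and reversed-phase HPLC, then lyophilized; labelling was confirmed by ESI-MS. Pf1 PHD1 was refolded in 6 M Gdn-HCl with 50 mM DTT (42 °C, 5 h), given ZnSO4, and gel-filtered. Concentrations were measured spectrophotometrically.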

[1] = system: Pf1 PHD1/MBD (residues 48–241); experiment: NMR of 15N-labeled Pf1 PHD1/MBD with MRG15 proteins; assay type: binding, human
[2] = system: Pf1 PHD1 (residues 48–116); experiment: NMR of 15N-labeled Pf1 PHD1 with full-length MRG15 and Pf1 MBD; assay type: binding, human; conditions: 1:1 mixture with full-length MRG15; pH 7.5, 25 °C

B1: PHD1: human Pf1 PHD1 domain (residues 48–116) (protein)
chain: RRSGRATNHDSCDSCKEGGDLLCCDHCPAAFHLQCCNPPLSEEMLPPGEWMCHRCTVRRKKREQKKELG
modifications: left off: GST, end not stated, cleaved
perturbation of H3 (1-42) resonances (H3 (1-42)): The amide resonances of Thr3 and Lys4 were broadened beyond detection upon PHD1 addition while that of Thr6 was significantly broadened

B2: MRG15 CD: MRG15 CD (residues 1–90) (protein)
chain: MAPKQDPKPKFQEGERVLCFHGPLLYEAKCVKVAIKDKQVKYFIHYSGWNKNWDEWVPESRVLKYVDTNLQKQRELQKANQEQYAEGKMR
modifications: left off: His6, N-terminal, cleaved
direct interaction of MRG15 CD and Pf1 PHD1 (Pf1 PHD1): largely unperturbed
involvement of MRG15 CD in PHD1 interactions ([1]; 1D 1H NMR of Pf1 PHD1/MBD-MRG15 complex (Supp. Fig. S4)): appeared to be not involved in PHD1 interactions

B3: full-length MRG15: full-length MRG15 (residues 1–323) (protein)
chain: MAPKQDPKPKFQEGERVLCFHGPLLYEAKCVKVAIKDKQVKYFIHYSGWNKNWDEWVPESRVLKYVDTNLQKQRELQKANQEQYAEGKMRGAAPGKKTSGLQQKNVEVKTKKNKQKTPGNGDGGSTSETPQPPRKKRARVDPTVENEETFMNRVEVKVKIPEELKPWLVDDWDLITRQKQLFYLPAKKNVDSILEDYANYKKSRGNTDNKEYAVNEVVAGIKEYFNVMLGTQLLYKFERPQYAEILADHPDAPMSQVYGAPHLLRLFVRIGAMLAYTPLDEKSLALLLNYLHDFLKYLAKNSATLFSASDYEVAPPEYHRKAV
modifications: left off: His tag (from the vector pMCSG7), end not stated, state not stated
effect on 15N-Pf1 PHD1/MBD spectrum ([1]; equimolar, 20 mM Tris pH 7.5, 50 mM NaCl, 10 μM ZnSO4, 15 mM DTT, 0.2% NaN3, 25 °C): disappearance of most of the resonances belonging to the PHD1 domain
effect on 15N-PHD1 spectrum without Pf1 MBD [2]: little or no perturbations compared to the apo-PHD1
